For one series, the species on record is Homo sapiens. Nature of the series: Inhibition of recombinant human MARK1 T20S mutant (2 to end residues) at 10 uM using KKKVSRSGLYRSPSMPENLNRPR as substrate measured after 40 mins in presence of [gamma33P]ATP by scintillation counting method.
Series [1] has as its target Rhodopsin kinase GRK1 (Homo sapiens) (UniProt Q15835). Description: Inhibition of recombinant full-length human GRK1 at 10 uM using KKKKERLLDDRHDSGLDSMKDEE as substrate measured after 40 mins in presence of [gamma33P]ATP by scintillation counting method.
Series [2] has as its target SRSF protein kinase 1 (Homo sapiens) (UniProt Q96SB4). Nature of the series: Inhibition of human SRPK1 (2 to end residues) using RSRSRSRSRSRSRSR as substrate measured after 40 mins in presence of [gamma33P]ATP by scintillation counting method. The gist of the method: (§1)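 Kinase panel of 422 kinases screened by Eurofins KinaseProfiler at a single test-compound concentration of 10 µM.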

Series [3] has as its target Cyclin-dependent kinase-like 2 (Homo sapiens) (UniProt Q92772). Description: Inhibition of human CDKL2 at 10 uM by radiometric method. The gist of the method: as §1
Series [4] addresses Serine/threonine-protein kinase 17B (Homo sapiens) (UniProt O94768). Description: Inhibition of recombinant full-length human DRAK2 at 10 uM using KKRPQRRYSNVF as substrate measured after 120 mins in presence of [gamma33P]ATP by scintillation counting method.
The target in series [5] is Transcription initiation factor TFIID subunit 1-like (Homo sapiens) (UniProt Q8IZX4). Description: Binding affinity to human partial length TAF1L bromodomain 2 (Q1523 to D1654 residues) expressed in bacterial expression system at 1 uM by BROMOscan assay. The essentials:
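BROMOscan bromodomain cross-screen run by an outside service, compound at 1 µM against 32 recombinant bromodomains. Binding given as percent of control.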

Series [6] deals with Serine/threonine-protein kinase D1 (Homo sapiens), Q15139 [UNDEFINED MUTATION]. Description: Inhibition of recombinant full-length human PKCmu R135A mutant at 10 uM using KKLNRTLSVA as substrate measured after 40 mins in presence of [gamma33P]ATP by scintillation counting method.
Series [7] deals with Serine/threonine-protein kinase 38-like (Homo sapiens) (UniProt Q9Y2H1). Description: Inhibition of recombinant human NDR2 (83 to end residues) at 10 uM using RSRSRSRSRSRSRSR as substrate measured after 40 mins in presence of [gamma33P]ATP by scintillation counting method.
Series [8] addresses CDK7/Cyclin H/MNAT1 (Homo sapiens) (UniProt P51946+P50613+P51948). Description: Inhibition of recombinant full length human CDK7/cyclin H/MAT1 at 10 uM using peptide substrate measured after 40 mins in presence of [gamma33P]ATP by scintillation counting method. It is filed as protein-complex assay.
The target of series [9] is Bromodomain and PHD finger-containing protein 3 (Homo sapiens) (UniProt Q9ULD4). Nature of the series: Binding affinity to human N-terminal His-tagged BRPF3 assessed as change in melting temperature at 10 uM by SYPRO orange dye-based fluorescence assay. The gist of the method: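 Thermal shift with His-tagged human bromodomain at 2 μM final in 10 mM HEPES pH 7.5, 500 mM NaCl. Compound at 10 μM final with 0.1% DMSO; SYPRO Orange at 1:1000. Equilibrated 3 min at 25 °C, then heated from 25 to 95 °C at 1 °C/min. Melting temperature shift taken from fluorescence; at least duplicate.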

In series [10] the target is Protein-tyrosine kinase 6 (Homo sapiens) (UniProt Q13882). Nature of the series: Inhibition of full-length recombinant human BRK at 10 uM using poly(Glu, Tyr) 4:1 as substrate measured after 40 mins in presence of [gamma33P]ATP by scintillation counting method. The gist of the method:
as §1

Series [11] deals with STE20-like serine/threonine-protein kinase (Homo sapiens) (UniProt Q9H2G2). Nature of the series: Inhibition of human SLK (1 to 373 residues) using RLGRDKYKTLRQIRQ as substrate measured after 40 mins in presence of [gamma33P]ATP by scintillation counting method. The gist of the method: as §1
In series [12] the target is Death-associated protein kinase 1 (Homo sapiens) (UniProt P53355). Nature of the series: Inhibition of recombinant human DAPK1 (1 to 296 residues) at 10 uM using KKLNRTLSFAEPG as substrate measured after 40 mins in presence of [gamma33P]ATP by scintillation counting method.
The target in series [13] is Serine/threonine-protein kinase 32A (Homo sapiens) (UniProt Q8WU08). Description: Inhibition of recombinant full-length human STK32A at 10 uM using casein as substrate measured after 120 mins in presence of [gamma33P]ATP by scintillation counting method.
The target in series [14] is BMP-2-inducible protein kinase (Homo sapiens) (UniProt Q9NSY1). Nature of the series: Inhibition of recombinant human BIKepsilon at 10 uM using peptide substrate measured after 120 mins in presence of [gamma33P]ATP by scintillation counting method.
Series [15] relates to Platelet-derived growth factor receptor alpha (Homo sapiens), P16234 [V561D]. Nature of the series: Inhibition of recombinant human PDGFRalpha V561D mutant (550 to end residues) at 10 uM using GGMEDIYFEFMGGKKK as substrate measured after 40 mins in presence of [gamma33P]ATP by scintillation counting method.
Series [16] can be described thus: Unbound fraction in Sprague-Dawley rat plasma at 1 uM measured after 16 hrs by equilibrium dialysis-based LC-MS/MS analysis. It is filed as ADME, cell-free.
The target in series [17] is Phosphatidylinositol 4-phosphate 5-kinase type-1 alpha (Homo sapiens) (UniProt Q99755). Description: Inhibition of recombinant full-length human PIP5K1alpha at 10 uM using phosphatidylinositol 4-phosphate as substrate measured after 40 mins by HTRF assay. For orientation: In TR-FRET formats the signal depends on donor and acceptor labels being close together.
Series [18] concerns the target Wee1-like protein kinase 2 (Homo sapiens) (UniProt P0C1S8). Description: Inhibition of recombinant full-length human WEE1b at 10 uM using LSNLYHQGKFLQTFCGSPLYRRR as substrate measured after 120 mins in presence of [gamma33P]ATP by scintillation counting method.
Series [19] concerns the target AP2-associated protein kinase 1 (Homo sapiens) (UniProt Q2M2I8). Description: Inhibition of human AAK1 at 10 uM using peptide substrate measured after 120 mins in presence of [gamma33P]ATP by scintillation counting method. The essentials:
as §1

The target in series [20] is Insulin-like growth factor 1 receptor (Homo sapiens) (UniProt P08069). Nature of the series: Inhibition of recombinant human activated IGF1R (959 to end residues) at 10 uM using KKKSPGEYVNIEFG as substrate measured after 40 mins in presence of [gamma33P]ATP by scintillation counting method.
Series [21] has as its target PAS domain-containing serine/threonine-protein kinase (Homo sapiens) (UniProt Q96RG2). Nature of the series: Inhibition of recombinant human PASK (995 to end residues) at 10 uM using KKLNRTLSFAEPG as substrate measured after 40 mins in presence of [gamma33P]ATP by scintillation counting method.
Series [22] has as its target Serine/threonine-protein kinase D2 (Homo sapiens) (UniProt Q9BZL6). Nature of the series: Inhibition of recombinant full-length human PKD2 at 10 uM using KKLNRTLSVA as substrate measured after 40 mins in presence of [gamma33P]ATP by scintillation counting method.

Active and inactive are the calls of the source. The rule behind the calls is not given here.

From ChEMBL document CHEMBL4350961, “Discovery of Pyrrolo[3,2- d]pyrimidin-4-one Derivatives as a New Class of Potent and Cell-Active Inhibitors of P300/CBP-Associated Factor Bromodomain” (J Med Chem, 2019) come the findings set out here.

What is called ΔTm is the shift of the melting midpoint relative to a reference. As usually defined, the fraction unbound is free concentration divided by total concentration. Low values mean little free substance, high ones much free substance.

Chain of Serine/threonine-protein kinase 32A (Homo sapiens) (Q8WU08 whole entry): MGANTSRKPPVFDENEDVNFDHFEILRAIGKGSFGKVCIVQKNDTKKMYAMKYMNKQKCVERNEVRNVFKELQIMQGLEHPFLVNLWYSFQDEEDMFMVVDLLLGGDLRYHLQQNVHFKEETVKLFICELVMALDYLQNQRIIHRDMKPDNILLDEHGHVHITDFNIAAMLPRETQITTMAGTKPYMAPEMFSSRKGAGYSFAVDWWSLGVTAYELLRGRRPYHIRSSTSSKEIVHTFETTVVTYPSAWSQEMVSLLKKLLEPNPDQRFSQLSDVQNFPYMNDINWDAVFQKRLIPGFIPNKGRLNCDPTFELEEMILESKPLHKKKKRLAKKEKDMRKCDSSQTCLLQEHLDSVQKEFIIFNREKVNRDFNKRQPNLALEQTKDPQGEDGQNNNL
Chain of Serine/threonine-protein kinase 17B (Homo sapiens) (O94768 whole entry, the tested form may be a part): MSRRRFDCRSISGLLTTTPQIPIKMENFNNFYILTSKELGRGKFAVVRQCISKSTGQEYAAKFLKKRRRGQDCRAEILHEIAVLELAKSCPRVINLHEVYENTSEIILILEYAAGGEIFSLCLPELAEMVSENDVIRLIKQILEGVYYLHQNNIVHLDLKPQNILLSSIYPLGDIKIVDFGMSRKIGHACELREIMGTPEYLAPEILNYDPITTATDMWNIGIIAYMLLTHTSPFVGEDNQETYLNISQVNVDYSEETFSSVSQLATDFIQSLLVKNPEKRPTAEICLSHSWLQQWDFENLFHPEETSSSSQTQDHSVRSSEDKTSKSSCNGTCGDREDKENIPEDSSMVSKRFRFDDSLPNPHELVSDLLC
Chain of SRSF protein kinase 1 (Homo sapiens) (Q96SB4 whole entry): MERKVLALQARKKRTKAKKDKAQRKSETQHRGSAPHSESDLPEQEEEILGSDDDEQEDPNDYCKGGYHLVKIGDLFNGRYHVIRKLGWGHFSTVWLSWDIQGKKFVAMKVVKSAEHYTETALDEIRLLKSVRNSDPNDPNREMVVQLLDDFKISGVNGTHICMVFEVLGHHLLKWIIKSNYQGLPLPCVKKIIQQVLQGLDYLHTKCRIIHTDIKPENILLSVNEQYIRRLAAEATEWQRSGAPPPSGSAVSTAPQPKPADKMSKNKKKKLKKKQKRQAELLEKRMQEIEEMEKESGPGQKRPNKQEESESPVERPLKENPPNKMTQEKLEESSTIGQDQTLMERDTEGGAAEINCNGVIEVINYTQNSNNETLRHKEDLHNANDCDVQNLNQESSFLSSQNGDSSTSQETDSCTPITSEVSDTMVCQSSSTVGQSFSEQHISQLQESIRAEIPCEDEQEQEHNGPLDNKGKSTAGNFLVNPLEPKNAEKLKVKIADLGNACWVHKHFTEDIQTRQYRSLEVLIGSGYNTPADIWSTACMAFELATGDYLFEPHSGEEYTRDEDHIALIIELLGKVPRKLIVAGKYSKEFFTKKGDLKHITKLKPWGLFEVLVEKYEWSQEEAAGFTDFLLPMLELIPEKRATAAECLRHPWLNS
Chain of Bromodomain and PHD finger-containing protein 3 (Homo sapiens) (Q9ULD4 whole entry): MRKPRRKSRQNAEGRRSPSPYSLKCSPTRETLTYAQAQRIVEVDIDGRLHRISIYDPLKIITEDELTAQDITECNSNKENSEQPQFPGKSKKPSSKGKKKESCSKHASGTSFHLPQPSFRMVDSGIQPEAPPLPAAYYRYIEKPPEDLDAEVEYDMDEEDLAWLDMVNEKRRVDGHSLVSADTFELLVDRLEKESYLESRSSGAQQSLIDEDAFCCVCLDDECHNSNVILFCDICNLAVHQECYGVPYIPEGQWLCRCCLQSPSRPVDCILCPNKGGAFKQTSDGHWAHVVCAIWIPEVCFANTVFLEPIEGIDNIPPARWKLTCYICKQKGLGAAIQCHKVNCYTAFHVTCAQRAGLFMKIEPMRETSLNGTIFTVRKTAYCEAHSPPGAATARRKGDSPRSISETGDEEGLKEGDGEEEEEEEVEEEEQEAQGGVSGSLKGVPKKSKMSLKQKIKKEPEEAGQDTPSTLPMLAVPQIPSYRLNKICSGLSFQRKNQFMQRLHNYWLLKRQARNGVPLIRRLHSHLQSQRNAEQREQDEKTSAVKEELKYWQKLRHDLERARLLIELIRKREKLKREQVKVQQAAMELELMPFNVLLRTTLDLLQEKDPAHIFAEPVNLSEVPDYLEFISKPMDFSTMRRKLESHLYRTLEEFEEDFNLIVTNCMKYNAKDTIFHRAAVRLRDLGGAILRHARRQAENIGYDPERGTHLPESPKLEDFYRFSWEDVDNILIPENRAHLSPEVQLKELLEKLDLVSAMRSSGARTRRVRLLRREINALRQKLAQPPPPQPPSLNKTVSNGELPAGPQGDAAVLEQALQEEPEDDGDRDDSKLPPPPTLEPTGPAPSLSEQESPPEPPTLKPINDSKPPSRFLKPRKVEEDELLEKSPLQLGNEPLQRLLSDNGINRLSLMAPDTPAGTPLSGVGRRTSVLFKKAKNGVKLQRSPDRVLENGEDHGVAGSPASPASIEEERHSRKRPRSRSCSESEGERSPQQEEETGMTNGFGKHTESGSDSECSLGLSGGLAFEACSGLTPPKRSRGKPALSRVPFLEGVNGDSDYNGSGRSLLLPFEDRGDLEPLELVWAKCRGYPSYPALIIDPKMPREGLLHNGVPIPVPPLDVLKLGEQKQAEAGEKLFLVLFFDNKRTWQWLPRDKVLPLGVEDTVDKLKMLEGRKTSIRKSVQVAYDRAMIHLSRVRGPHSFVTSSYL
Chain of AP2-associated protein kinase 1 (Homo sapiens) (Q2M2I8 whole entry, looked up): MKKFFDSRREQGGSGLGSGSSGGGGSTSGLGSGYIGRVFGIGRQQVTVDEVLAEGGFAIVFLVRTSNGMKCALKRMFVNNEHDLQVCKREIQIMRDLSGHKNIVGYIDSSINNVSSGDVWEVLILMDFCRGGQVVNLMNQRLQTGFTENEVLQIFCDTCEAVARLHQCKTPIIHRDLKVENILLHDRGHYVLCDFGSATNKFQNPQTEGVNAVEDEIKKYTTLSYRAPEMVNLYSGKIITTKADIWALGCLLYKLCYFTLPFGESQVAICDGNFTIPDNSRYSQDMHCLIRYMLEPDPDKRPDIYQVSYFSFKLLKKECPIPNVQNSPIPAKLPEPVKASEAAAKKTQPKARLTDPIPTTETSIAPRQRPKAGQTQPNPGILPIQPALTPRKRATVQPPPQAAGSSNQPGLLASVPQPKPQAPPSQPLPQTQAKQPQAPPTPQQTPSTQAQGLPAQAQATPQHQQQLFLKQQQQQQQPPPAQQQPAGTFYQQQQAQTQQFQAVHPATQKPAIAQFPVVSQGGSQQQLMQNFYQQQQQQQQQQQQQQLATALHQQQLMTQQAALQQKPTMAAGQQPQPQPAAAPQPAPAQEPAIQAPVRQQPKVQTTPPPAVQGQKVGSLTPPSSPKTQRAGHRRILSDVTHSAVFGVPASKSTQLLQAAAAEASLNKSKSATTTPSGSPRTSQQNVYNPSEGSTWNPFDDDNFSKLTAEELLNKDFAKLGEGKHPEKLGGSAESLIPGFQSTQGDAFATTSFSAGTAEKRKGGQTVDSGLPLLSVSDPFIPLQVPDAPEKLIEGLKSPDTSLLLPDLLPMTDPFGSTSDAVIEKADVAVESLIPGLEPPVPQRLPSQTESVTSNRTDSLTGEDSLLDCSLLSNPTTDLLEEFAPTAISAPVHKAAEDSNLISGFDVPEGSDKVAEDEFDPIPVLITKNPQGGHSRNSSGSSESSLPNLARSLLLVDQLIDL
Chain of PAS domain-containing serine/threonine-protein kinase (Homo sapiens) (Q96RG2 whole entry, the tested form may be a part): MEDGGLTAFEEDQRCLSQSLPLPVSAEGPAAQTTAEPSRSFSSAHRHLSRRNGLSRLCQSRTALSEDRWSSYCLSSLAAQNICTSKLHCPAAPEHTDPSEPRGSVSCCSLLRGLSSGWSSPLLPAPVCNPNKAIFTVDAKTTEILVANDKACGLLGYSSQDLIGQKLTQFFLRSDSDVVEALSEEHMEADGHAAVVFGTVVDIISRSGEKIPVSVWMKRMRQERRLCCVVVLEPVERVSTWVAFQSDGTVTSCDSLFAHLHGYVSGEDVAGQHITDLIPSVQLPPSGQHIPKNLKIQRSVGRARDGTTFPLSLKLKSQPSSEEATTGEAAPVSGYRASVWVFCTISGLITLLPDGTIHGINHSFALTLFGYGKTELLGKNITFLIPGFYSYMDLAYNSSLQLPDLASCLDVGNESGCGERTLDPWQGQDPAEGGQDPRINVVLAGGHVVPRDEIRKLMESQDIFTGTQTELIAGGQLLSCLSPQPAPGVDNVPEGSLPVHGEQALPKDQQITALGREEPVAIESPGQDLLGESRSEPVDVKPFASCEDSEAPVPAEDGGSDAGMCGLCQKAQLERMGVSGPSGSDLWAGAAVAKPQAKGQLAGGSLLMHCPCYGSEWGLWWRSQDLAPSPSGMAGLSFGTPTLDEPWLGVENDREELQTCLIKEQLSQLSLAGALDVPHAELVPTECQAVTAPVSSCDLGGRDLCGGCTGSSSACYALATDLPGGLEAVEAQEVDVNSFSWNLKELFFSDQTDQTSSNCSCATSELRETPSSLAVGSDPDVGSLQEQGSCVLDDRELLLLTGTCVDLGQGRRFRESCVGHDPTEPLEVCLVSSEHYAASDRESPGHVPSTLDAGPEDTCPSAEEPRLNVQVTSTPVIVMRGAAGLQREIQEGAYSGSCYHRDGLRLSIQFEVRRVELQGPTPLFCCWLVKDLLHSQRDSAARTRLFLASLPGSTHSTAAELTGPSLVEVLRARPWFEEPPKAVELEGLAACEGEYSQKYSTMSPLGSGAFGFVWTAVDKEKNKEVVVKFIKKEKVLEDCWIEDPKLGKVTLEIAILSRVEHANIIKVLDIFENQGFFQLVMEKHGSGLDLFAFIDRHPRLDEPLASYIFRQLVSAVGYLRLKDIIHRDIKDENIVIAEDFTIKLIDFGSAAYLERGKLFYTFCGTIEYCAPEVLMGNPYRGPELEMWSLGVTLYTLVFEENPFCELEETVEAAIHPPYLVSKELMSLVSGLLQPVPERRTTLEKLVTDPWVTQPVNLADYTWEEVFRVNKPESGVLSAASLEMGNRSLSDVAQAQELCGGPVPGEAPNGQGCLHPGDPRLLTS

Take `CN1C[C@H](Nc2nc3cc[nH]c3c(=O)n2C)C[C@H](c2ccc3c(c2)OCCO3)C1`: the inhibition result (in the series filed under Homo sapiens; in series [1]; in [2]; in series [3]; in series [4]; in series [6]) was “inactive” throughout. Also, the inhibition entry in [7], in series [8], in series [10], in series [11], in series [12] and in series [13] was “inactive” each time. The inhibition entry in [14], in [15], in [17], in [18], in series [19] and in [20] was “inactive” throughout. The inhibition result in series [21] and in series [22] was “inactive” throughout. In addition, the outcome in series [5] was inactive. Besides, the ΔTm in series [9] turned out to be 1.7 °C. Further, the fraction unbound at 16 h, 1 µM in series [16] amounted to 0.058.
